Where two headings read alike, the source gives them in different places.
What was measured:
[1] = assay type: in vivo, human
In short: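 Cirrhosis patients (3 per dose level) received a single 4 h IV infusion on Day −7 before the first cycle. Cmax, Tmax, t1/2 and AUC were derived by non-compartmental analysis, with the last concentration extrapolated assuming constant elimination.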

[2] = tested on: patients with HCV and HBV liver cirrhosis; test: Serum fibrosis markers; assay type: in vivo, human; conditions: before vs 12 weeks after PRI-724 administration
In short: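 As an exploratory endpoint, serum hyaluronic acid and type IV collagen type S were measured before and 12 weeks after a course of 280 mg/m² test compound (4 h IV infusion, twice weekly, 12 weeks). Subjects were patients with HCV/HBV cirrhosis, and mean levels were compared.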

[3] = tested on: murine models of liver fibrosis; conditions: due to hepatic stellate cell inactivation and macrophage migration; cited from earlier work
[4] = tested on: patients with HCV and HBV liver cirrhosis; test: Collagen proportionate area; assay type: in vivo, human; conditions: baseline vs 12 weeks after PRI-724 administration, 280 mg/m^2/4 h
[5] = tested on: patients with HCV and HBV liver cirrhosis; test: Child-Pugh; assay type: in vivo, human; conditions: 12 weeks after PRI-724 administration
In short: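 Patients with HCV- or HBV-induced cirrhosis (Child–Pugh A or B) received the test compound at 280 mg/m² by 4 h IV infusion twice weekly for 12 weeks. Child–Pugh class and score were assessed at baseline and 12 weeks post-treatment. Fourteen patients were analysed, with one who discontinued excluded.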

[6] = tested on: patients with HCV and HBV liver cirrhosis; test: Liver stiffness measure; assay type: in vivo, human; conditions: 12 weeks
In short: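 Liver stiffness was measured by FibroScan at baseline and 12 weeks post-treatment in cirrhosis patients. Dosing was 280 mg/m² test compound by 4 h IV infusion twice weekly for 12 weeks. Thirteen patients were analysed, and the change relative to baseline was computed, including the ≥10% decrease subset among Child–Pugh B patients.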

## PRI-724
[1]; 140 mg/m^2/4h, Max
  PRI-724 AUC 0-24h: 4660 ng·h/mL
  PRI-724 Cmax: 1520 ng/mL
  PRI-724 Tmax: 4 h
[1]; 140 mg/m^2/4h, Mean
  PRI-724 AUC 0-24h: 3740 ng·h/mL
  PRI-724 Cmax: 1150 ng/mL
[1]; 140 mg/m^2/4h, Median
  PRI-724 AUC 0-24h: 3770 ng·h/mL
  PRI-724 Cmax: 1030 ng/mL
[1]; 140 mg/m^2/4h, Min
  PRI-724 AUC 0-24h: 2790 ng·h/mL
  PRI-724 Cmax: 888 ng/mL
  PRI-724 Tmax: 1 h
[1]; 280 mg/m^2/4h, Max
  PRI-724 AUC 0-24h: 7500 ng·h/mL
  PRI-724 Cmax: 2590 ng/mL
  PRI-724 Tmax: 4 h
[1]; 280 mg/m^2/4h, Mean
  PRI-724 AUC 0-24h: 5700 ng·h/mL
  PRI-724 Cmax: 1710 ng/mL
[1]; 280 mg/m^2/4h, Median
  PRI-724 AUC 0-24h: 5960 ng·h/mL
  PRI-724 Cmax: 1780 ng/mL
[1]; 280 mg/m^2/4h, Min
  PRI-724 AUC 0-24h: 2650 ng·h/mL
  PRI-724 Cmax: 757 ng/mL
  PRI-724 Tmax: 1 h
[1]; 380 mg/m^2/4h, Max
  PRI-724 AUC 0-24h: 16000 ng·h/mL
  PRI-724 Cmax: 4730 ng/mL
  PRI-724 Tmax: 4 h
[1]; 380 mg/m^2/4h, Mean
  PRI-724 AUC 0-24h: 11800 ng·h/mL
  PRI-724 Cmax: 3530 ng/mL
[1]; 380 mg/m^2/4h, Median
  PRI-724 AUC 0-24h: 11900 ng·h/mL
  PRI-724 Cmax: 3540 ng/mL
[1]; 380 mg/m^2/4h, Min
  PRI-724 AUC 0-24h: 7940 ng·h/mL
  PRI-724 Cmax: 2590 ng/mL
  PRI-724 Tmax: 1 h
[2]
  Serum M2BPGi, mean level: lower relative to baseline levels but not statistically significant
  Serum hyaluronic acid, mean level: no difference in mean levels
  Serum procollagen III peptide, mean level: lower relative to baseline levels but not statistically significant
  Serum type IV collagen type S, mean level: no difference in mean levels
[3]
  Anti-fibrotic effect: exhibits anti-fibrotic effects
[4]
  Collagen proportionate area of the whole liver tissue: no statistically significant change was observed
[5]
  Change of CP class in the seven patients with CP class B at baseline: two improved to class A, four remained unchanged, and one worsened
[6]
  Patients with CP class B whose LSM decreased by ≥10% relative to baseline: four of six patients

— publication PMC9126795 (eBioMedicine, 2022)
